Measurements taken from ChEMBL document CHEMBL4373630, “Rapid kill assessment of an N-arylated NH125 analogue against drug-resistant microorganisms” (Medchemcomm, 2019).
Activity calls are given as the source filed them. The rule behind the calls is not given here.

Assays:
[1] = system: HEK293; assay: Cytotoxicity against human HEK293 cells assessed as reduction in viability at 25 uM after 48 hrs by MTT assay relative to control; assay type: cell-based; conditions: hek293, 48 h
Method in brief: (§1)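 HEK 293 cells, 10^4 per well, in DMEM with 10% FBS and penicillin/streptomycin, were left overnight at 37 °C under 5% CO2. MTT was added for 3 h and dissolved in DMSO, then OD570 was read. Six replicates per treatment; percent kill = (1 – test OD570/untreated OD570) × 100%; CC50 taken as the half-maximal toxic concentration.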

[2] = Cytotoxicity against human HEK293 cells after 48 hrs by MTT assay; assay type: cell-based; method in brief: as §1
[3] = system: Acinetobacter baumannii; assay: Bactericidal activity against multidrug-resistant Acinetobacter baumannii ATCC 1794 at 50 uM after 5 mins by time-kill kinetic assay relative to control; assay type: functional
Method in brief: (§2)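 Overnight culture diluted 1:1000 into LB containing compound at the set concentration or DMSO vehicle alone, then shaken at 250 rpm at 37 °C. At 1, 3, 5 and 10 min, aliquots were serially diluted and plated on LB 1.5% agar and incubated overnight at 37 °C. CFU/mL were taken from plates with 30–300 colonies and compared with vehicle control. Three replicates came from separate colonies.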

[4] = system: Staphylococcus epidermidis; assay: Bactericidal activity against methicillin-resistant Staphylococcus epidermidis ATCC 35984 at 50 uM after 5 to 10 mins by time-kill kinetic assay relative to control; assay type: functional; method in brief: as §2
[5] = system: Acinetobacter baumannii; assay: Bactericidal activity against multidrug-resistant Acinetobacter baumannii ATCC 1794 assessed as as reduction in bacterial load by measuring reduction in colony forming units at 50 uM preincubated for 10 min followed by subculturing and further incubated for over night by time-kill kinetic assay; assay type: functional; method in brief: as §2
[6] = system: Escherichia coli; assay: Antibacterial activity against Escherichia coli clinical isolate UAEC-1 after 16 to 18 hrs by CLSI protocol based broth microdilution assay; assay type: functional
[7] = system: Staphylococcus aureus; assay: (§3) Antibacterial activity against methicillin-resistant Staphylococcus aureus ATCC BAA 1707 assessed as as reduction in bacterial load by measuring reduction in colony forming units at 50 uM treated with 111 days old solution of test compound for 10 mins followed by subculturing and further incubated for over night by time-kill kinetic assay; assay type: functional, organism-based
Method in brief: (§4)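 Compound was prepared at 50 μM in LB and stored on the shelf for 18 days or 111 days. Exponentially growing MRSA 1707 (overnight culture diluted 1:1000 in LB) was exposed to the stored solution for 10 min at 37 °C with 250 rpm shaking. Aliquots were serially diluted, plated on LB agar and incubated overnight at 37 °C. CFU/mL were compared with vehicle control.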

[8] = system: Staphylococcus aureus; assay: Antibacterial activity against methicillin-resistant Staphylococcus aureus ATCC BAA 1707 at 50 uM treated with 18 days old solution of test compound for 10 mins relative to control; assay type: functional; method in brief: as §4
[9] = system: Staphylococcus epidermidis; assay: Bactericidal activity against methicillin-resistant Staphylococcus epidermidis ATCC 35984 assessed as as reduction in bacterial load by measuring reduction in colony forming units at 50 uM preincubated for 5 to 10 min followed by subculturing and further incubated for over night by time-kill kinetic assay; assay type: functional; method in brief: as §2
[10] = system: Staphylococcus aureus; assay: Antibacterial activity against methicillin-resistant Staphylococcus aureus ATCC BAA 1707 at 50 uM treated with 111 days old solution of test compound for 10 mins relative to control; assay type: functional; method in brief: as §4
[11] = system: Cryptococcus neoformans; assay: Fungicidal activity against Cryptococcus neoformans ATCC 66031 at 50 uM after 5 to 10 mins by time-kill kinetic assay relative to control; assay type: functional
Method in brief: (§5)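 C. neoformans ATCC 66031 was streaked on YPD agar for two days at 37 °C, and single colonies were grown overnight in YPD at 37 °C, 250 rpm. Overnight cultures were diluted in fresh YPD with compound in DMSO at 50 μM final, or DMSO alone, and kept at 37 °C, 250 rpm. Aliquots were diluted and plated on YPD agar, and colonies counted after 1–2 days at 37 °C. Triplicate; CFU per mL.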

[12] = system: Staphylococcus epidermidis; assay: Antibacterial activity against methicillin-resistant Staphylococcus epidermidis ATCC 35984 after 16 to 18 hrs by CLSI protocol based broth microdilution assay; assay type: functional
[13] = system: Staphylococcus aureus; assay: Bactericidal activity against methicillin-resistant Staphylococcus aureus ATCC BAA 1707 at 20 uM after 10 mins by time-kill kinetic assay relative to control; assay type: functional; method in brief: as §2
[14] = system: Acinetobacter baumannii; assay: Bactericidal activity against multidrug-resistant Acinetobacter baumannii ATCC 1794 at 50 uM after 10 mins by time-kill kinetic assay relative to control; assay type: functional; method in brief: as §2
[15] = system: Staphylococcus aureus; assay: Bactericidal activity against methicillin-resistant Staphylococcus aureus ATCC BAA 1707 assessed as as reduction in bacterial load by measuring reduction in colony forming units at 5 uM preincubated for 5 min followed by subculturing and further incubated for over night by time-kill kinetic assay; assay type: functional; method in brief: as §2
[16] = system: Staphylococcus aureus; assay: Bactericidal activity against methicillin-resistant Staphylococcus aureus ATCC BAA 1707 at 50 uM after 1 min by time-kill kinetic assay relative to control; assay type: functional; method in brief: as §2
[17] = system: Staphylococcus aureus; assay: Bactericidal activity against methicillin-resistant Staphylococcus aureus ATCC BAA 1707 assessed as as reduction in bacterial load by measuring reduction in colony forming units at 20 uM preincubated for 10min followed by subculturing and further incubated for over night by time-kill kinetic assay; assay type: functional; method in brief: as §2
[18] = system: Acinetobacter baumannii; assay: Bactericidal activity against multidrug-resistant Acinetobacter baumannii ATCC 1794 assessed as as reduction in bacterial load by measuring reduction in colony forming units at 50 uM preincubated for 5 min followed by subculturing and further incubated for over night by time-kill kinetic assay; assay type: functional; method in brief: as §2
[19] = system: Staphylococcus aureus; assay: Bactericidal activity against methicillin-resistant Staphylococcus aureus ATCC BAA 1707 assessed as as reduction in bacterial load by measuring reduction in colony forming units at 50 uM preincubated for 1 min followed by subculturing and further incubated for over night by time-kill kinetic assay; assay type: functional; method in brief: as §2
[20] = system: Staphylococcus aureus; assay: Bactericidal activity against methicillin-resistant Staphylococcus aureus ATCC BAA 1707 at 20 uM after 5 mins by time-kill kinetic assay relative to control; assay type: functional; method in brief: as §2
[21] = system: Staphylococcus aureus; assay: Bactericidal activity against methicillin-resistant Staphylococcus aureus ATCC BAA 1707 at 50 uM after 3 mins by time-kill kinetic assay relative to control; assay type: functional; method in brief: as §2
[22] = system: Staphylococcus aureus; assay: Bactericidal activity against methicillin-resistant Staphylococcus aureus ATCC BAA 1707 at 5 uM after 10 mins by time-kill kinetic assay relative to control; assay type: functional; method in brief: as §2
[23] = system: Staphylococcus aureus; assay: Antibacterial activity against methicillin-resistant Staphylococcus aureus ATCC BAA 1707 after 16 to 18 hrs by CLSI protocol based broth microdilution assay; assay type: functional
[24] = system: Staphylococcus aureus; assay: Bactericidal activity against methicillin-resistant Staphylococcus aureus ATCC BAA 1707 at 50 uM after 5 to 10 mins by time-kill kinetic assay relative to control; assay type: functional; method in brief: as §2
[25] = system: Enterococcus faecium; assay: Bactericidal activity vancomycin-resistant Enterococcus faecium ATCC 700221 at 50 uM after 5 to 10 mins by time-kill kinetic assay relative to control; assay type: functional; method in brief: as §2
[26] = system: Enterococcus faecium; assay: Bactericidal activity vancomycin-resistant Enterococcus faecium ATCC 700221 assessed as as reduction in bacterial load by measuring reduction in colony forming units at 50 uM preincubated for 5 to 10 min followed by subculturing and further incubated for over night by time-kill kinetic assay; assay type: functional; method in brief: as §2
[27] = system: Staphylococcus aureus; assay: Bactericidal activity against methicillin-resistant Staphylococcus aureus ATCC BAA 1707 assessed as as reduction in bacterial load by measuring reduction in colony forming units at 50 uM preincubated for 3 min followed by subculturing and further incubated for over night by time-kill kinetic assay; assay type: functional; method in brief: as §2
[28] = system: Staphylococcus aureus; assay: as §3, with “18” for “111”; assay type: functional; method in brief: as §4
[29] = system: Staphylococcus aureus; assay: Bactericidal activity against methicillin-resistant Staphylococcus aureus ATCC BAA 1707 assessed as as reduction in bacterial load by measuring reduction in colony forming units at 20 uM preincubated for 5 min followed by subculturing and further incubated for over night by time-kill kinetic assay; assay type: functional; method in brief: as §2
[30] = system: Cryptococcus neoformans; assay: Fungicidal activity against Cryptococcus neoformans ATCC 66031 assessed as as reduction in bacterial load by measuring reduction in colony forming units at 50 uM preincubated for 5 to 10 min followed by subculturing and further incubated for 1 or 2 days by time-kill kinetic assay; assay type: functional; method in brief: as §5
[31] = system: Acinetobacter baumannii; assay: Antibacterial activity against multidrug-resistant Acinetobacter baumannii ATCC 1794 after 16 to 18 hrs by CLSI protocol based broth microdilution assay; assay type: functional
[32] = system: Staphylococcus aureus; assay: Bactericidal activity against methicillin-resistant Staphylococcus aureus ATCC BAA 1707 assessed as as reduction in bacterial load by measuring reduction in colony forming units at 5 uM preincubated for 10 min followed by subculturing and further incubated for over night by time-kill kinetic assay; assay type: functional; method in brief: as §2
[33] = system: Staphylococcus aureus; assay: Bactericidal activity against methicillin-resistant Staphylococcus aureus ATCC BAA 1707 assessed as as reduction in bacterial load by measuring reduction in colony forming units at 50 uM preincubated for 5 to 10 min followed by subculturing and further incubated for over night by time-kill kinetic assay; assay type: functional; method in brief: as §2
[34] = system: Klebsiella pneumoniae; assay: Antibacterial activity against Klebsiella pneumoniae ATCC 13883 after 16 to 18 hrs by CLSI protocol based broth microdilution assay; assay type: functional
[35] = system: Enterococcus faecium; assay: Antibacterial activity against vancomycin-resistant Enterococcus faecium ATCC 700221 after 16 to 18 hrs by CLSI protocol based broth microdilution assay; assay type: functional

CCCCCCCCCCCCCCCC[n+]1ccn(Cc2ccccc2)c1C.[I-]
Activity [1]: 100% | CC50 at 48 h [2]: 2.41 µM

CCCCCCCCCCCCCCCCn1cc[n+](-c2ccccc2)c1C
Activity [3]: 99.9% | Activity [4]: 99.9999% | Activity [5]: >6 log10CFU/ml | MIC [6]: 6.25 µM | Activity [7]: Active | Activity [8]: >99% | Activity [9]: 6 log10CFU/ml | Activity [10]: >99% | Activity [11]: 100% | MIC [12]: 1.17 µM | Activity [13]: 99.99% | Activity [14]: >99.9999% | Activity [15]: <1 log10CFU/ml | Activity [16]: 99.99% | Activity [17]: 4 log10CFU/ml | Activity [18]: 3 log10CFU/ml | Activity [19]: 4 log10CFU/ml | Activity [20]: 99.9% | Activity [21]: 99.99% | Activity [1]: 100% | Activity [22]: 90% | MIC [23]: 1.56 µM | Activity [24]: 100% | Activity [25]: 99.9999% | Activity [26]: 6 log10CFU/ml | Activity [27]: 4 log10CFU/ml | Activity [28]: >3 log10CFU/ml | CC50 at 48 h [2]: < 1.56 µM | Activity [29]: 3 log10CFU/ml | Activity [30]: 7 log10CFU/ml | MIC [31]: 12.5 µM | Activity [32]: 1 log10CFU/ml | Activity [33]: >6 log10CFU/ml | MIC [34]: 6.25 µM | MIC [35]: 3.13 µM

CCCCCCCCCCCCCCCC[N+](C)(C)Cc1ccccc1.[Cl-] [CETALKONIUM CHLORIDE]
Activity [7]: Active | Activity [8]: >99% | Activity [10]: >99% | Activity [16]: 99.99% | Activity [19]: 4 log10CFU/ml | Activity [21]: 99.99% | Activity [1]: 100% | Activity [24]: 100% | Activity [27]: 4 log10CFU/ml | Activity [28]: >3 log10CFU/ml | CC50 at 48 h [2]: 6.84 µM | Activity [33]: >6 log10CFU/ml
